This is an account of results in publication PMC3286832 (Nature Communications, 2011).

The experiment concerns MPP8–GLP interaction in 293T cells. The experiment in a line: Co-immunoprecipitation of MPP8 and GLP in 293T cells. Format: cell-based, human. In short, it runs like this:
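293T cells (parental, or MPP8 stable knockdown for the chromodomain W80A mutant) were cotransfected with Flag-MPP8 and HA-GLP (WT, K199R, K205R or K209R) for 48 h. Lysates were immunoprecipitated with 1 μg anti-HA or anti-Flag on protein-G agarose, washed with IPH containing 300 or 600 mM NaCl, and analysed by western blot. Input was 5%.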

B1: GLP K205R: HA–GLP K205R mutant (protein)
chain: MAAADAEAVPARGEPQQDCCVKTELLGEETPMAADEGSAEKQAGEAHMAADGETNGSCENSDASSHANAAKHTQDSARVNPQDGTNTLTRIAENGVSERDSEAAKQNHVTADDFVQTSVIGSNGYILNKPALQAQPLRTTSTLASSLPGHAAKTLPGGAGKGRTPSAFPQTPAAPPATLGEGSADTEDRKLPAPGADVKVHRARRTMPKSVVGLHAASKDPREVREARDHKEPKEEINKNISDFGRQQLLPPFPSLHQSLPQNQCYMATTKSQTACLPFVLAAAVSRKKKRRMGTYSLVPKKKTKVLKQRTVIEMFKSITHSTVGSKGEKDLGASSLHVNGESLEMDSDEDDSEELEEDDGHGAEQAAAFPTEDSRTSKESMSEADRAQKMDGESEEEQESVDTGEEEEGGDESDLSSESSIKKKFLKRKGKTDSPWIKPARKRRRRSRKKPSGALGSESYKSSAGSAEQTAPGDSTGYMEVSLDSLDLRVKGILSSQAEGLANGPDVLETDGLQEVPLCSCRMETPKSREITTLANNQCMATESVDHELGRCTNSVVKYELMRPSNKAPLLVLCEDHRGRMVKHQCCPGCGYFCTAGNFMECQPESSISHRFHKDCASRVNNASYCPHCGEESSKAKEVTIAKADTTSTVTPVPGQEKGSALEGRADTTTGSAAGPPLSEDDKLQGAASHVPEGFDPTGPAGLGRPTPGLSQGPGKETLESALIALDSEKPKKLRFHPKQLYFSARQGELQKVLLMLVDGIDPNFKMEHQNKRSPLHAAAEAGHVDICHMLVQAGANIDTCSEDQRTPLMEAAENNHLEAVKYLIKAGALVDPKDAEGSTCLHLAAKKGHYEVVQYLLSNGQMDVNCQDDGGWTPMIWATEYKHVDLVKLLLSKGSDINIRDNEENICLHWAAFSGCVDIAEILLAAKCDLHAVNIHGDSPLHIAARENRYDCVVLFLSRDSDVTLKNKEGETPLQCASLNSQVWSALQMSKALQDSAPDRPSPVERIVSRDIARGYERIPIPCVNAVDSEPCPSNYKYVSQNCVTSPMNIDRNITHLQYCVCIDDCSSSNCMCGQLSMRCWYDKDGRLLPEFNMAEPPLIFECNHACSCWRNCRNRVVQNGLRARLQLYRTRDMGWGVRSLQDIPPGTFVCEYVGELISDSEADVREEDSYLFDLDNKDGEVYCIDARFYGNVSRFINHHCEPNLVPVRVFMAHQDLRFPRIAFFSTRLIEAGEQLGFDYGERFWDIKGKLFSCRCGSPKCRHSSAALAQRQASAAQEAQEDGLPDTSSAAAADPL
modifications: left off: HA, end not stated, kept
B1: the “MPP8–GLP interaction in cells” value is on record as “impairs GLP–MPP8 interaction in cells”.
